Reference: ChEMBL document CHEMBL1154942, “Design, synthesis and evaluation of carbamate-modified (-)-N(1)-phenethylnorphysostigmine derivatives as selective butyrylcholinesterase inhibitors” (Bioorg Med Chem Lett, 2010)

Tests used:
[1] = molecular target: Cholinesterase (Mus musculus, UniProt Q03311); assay: Inhibition of mouse serum BChE after 1 hr by modified Ellman's colorimetric method
How it was run: (§1)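 Enzyme from mouse serum extract. Compounds preincubated with enzyme 1 h at 37 °C, then butyrylthiocholine plus DTNB added. Absorbance read at 415 nm at 2 min intervals. Activity expressed as percent of DMSO solvent control. Seven concentrations tested. IC50 from nonlinear regression of sigmoidal dose–response, accepted only if r² ≥ 0.95. Mean of at least four independent measurements.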

[2] = molecular target: T1, Acetylcholinesterase (Mus musculus, UniProt P21836); assay: Inhibition of mouse brain AChE after 1 hr by modified Ellman's colorimetric method
T1 sequence (P21836 whole entry): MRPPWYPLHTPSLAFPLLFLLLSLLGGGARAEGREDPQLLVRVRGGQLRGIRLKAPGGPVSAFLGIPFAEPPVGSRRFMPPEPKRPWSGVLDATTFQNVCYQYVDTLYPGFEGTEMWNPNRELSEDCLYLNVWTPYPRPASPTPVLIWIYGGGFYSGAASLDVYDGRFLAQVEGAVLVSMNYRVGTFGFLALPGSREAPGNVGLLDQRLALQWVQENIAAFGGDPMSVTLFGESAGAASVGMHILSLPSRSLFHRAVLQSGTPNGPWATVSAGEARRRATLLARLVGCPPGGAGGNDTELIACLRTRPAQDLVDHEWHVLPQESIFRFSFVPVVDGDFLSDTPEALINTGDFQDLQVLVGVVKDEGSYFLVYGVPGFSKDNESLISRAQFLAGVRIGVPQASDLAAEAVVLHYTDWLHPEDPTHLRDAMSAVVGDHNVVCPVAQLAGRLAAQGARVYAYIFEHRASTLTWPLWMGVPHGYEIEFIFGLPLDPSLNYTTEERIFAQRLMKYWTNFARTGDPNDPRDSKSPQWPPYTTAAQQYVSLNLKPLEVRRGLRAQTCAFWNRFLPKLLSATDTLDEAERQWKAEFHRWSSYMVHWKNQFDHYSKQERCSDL
How it was run: as §1, with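 “brain” for “serum”, “acetylthiocholine” for “butyrylthiocholine”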

Chain of Cholinesterase (Q03311 whole entry): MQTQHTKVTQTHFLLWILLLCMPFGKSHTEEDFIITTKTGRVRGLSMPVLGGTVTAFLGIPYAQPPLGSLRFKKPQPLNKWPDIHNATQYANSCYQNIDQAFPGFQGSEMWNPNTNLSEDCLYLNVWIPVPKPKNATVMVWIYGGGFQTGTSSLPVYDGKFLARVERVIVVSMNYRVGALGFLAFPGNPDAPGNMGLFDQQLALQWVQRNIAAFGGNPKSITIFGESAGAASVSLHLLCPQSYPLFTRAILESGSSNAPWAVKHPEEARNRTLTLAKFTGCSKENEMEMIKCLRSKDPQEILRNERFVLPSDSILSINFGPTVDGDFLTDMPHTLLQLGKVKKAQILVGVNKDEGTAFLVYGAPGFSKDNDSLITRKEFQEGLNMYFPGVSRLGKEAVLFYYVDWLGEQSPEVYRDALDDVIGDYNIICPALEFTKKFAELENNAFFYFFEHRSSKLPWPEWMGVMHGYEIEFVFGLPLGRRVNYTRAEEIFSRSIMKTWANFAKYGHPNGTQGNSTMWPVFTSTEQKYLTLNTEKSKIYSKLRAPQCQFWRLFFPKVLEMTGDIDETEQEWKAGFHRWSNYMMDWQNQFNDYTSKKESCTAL

Q: Which IC50 [1] does the source give for `CCCCc1ccc(NC(=O)Oc2ccc3c(c2)[C@]2(C)CCN(CCc4ccccc4)[C@@H]2N3C)cc1` here?
A: Its IC50 is 980 nM.

Q: And the IC50 [2]?
A: The IC50 was 48000 nM.

Q: Which IC50 [1] does the source give for `CN1c2ccc(OC(=O)Nc3ccc(C(C)(C)C)cc3)cc2[C@]2(C)CCN(CCc3ccccc3)[C@H]12` here?
A: The IC50 was 430 nM.

Q: And the IC50 [2]?
A: The IC50 was 15000 nM.

Q: Which IC50 [1] does the source give for `CCCCCCNC(=O)Oc1ccc2c(c1)[C@]1(C)CCN(CCc3ccccc3)[C@@H]1N2C` here?
A: The IC50 was 14 nM.

Q: What about the IC50 [2] of the same molecule?
A: The IC50 was 970 nM.

Q: For `CN1c2ccc(OC(=O)Nc3ccc(Cl)cc3)cc2[C@]2(C)CCN(CCc3ccccc3)[C@H]12`, which IC50 [1] is on record?
A: The IC50 was 370 nM.

Q: And the IC50 [2]?
A: Its IC50 is over 100000 nM.

Q: Which IC50 [1] does the source give for `CN1c2ccc(OC(=O)Nc3ccc4ccccc4c3)cc2[C@]2(C)CCN(CCc3ccccc3)[C@H]12` here?
A: The IC50 was 580 nM.

Q: What about the IC50 [2] of the same molecule?
A: The IC50 was 44000 nM.

Q: How did the IC50 [1] turn out when `CN1c2ccc(OC(=O)Nc3ccc([N+](=O)[O-])cc3)cc2[C@]2(C)CCN(CCc3ccccc3)[C@H]12` was run?
A: Its IC50 is 6700 nM.

Q: And the IC50 [2]?
A: The IC50 was over 100000 nM.

Q: With `COc1ccc(NC(=O)Oc2ccc3c(c2)[C@]2(C)CCN(CCc4ccccc4)[C@@H]2N3C)cc1OC` as the molecule, how does the IC50 [1] read?
A: Its IC50 is 97 nM.

Q: What about the IC50 [2] of the same molecule?
A: The IC50 was 11000 nM.

Q: With `CC(C)c1ccc(NC(=O)Oc2ccc3c(c2)[C@]2(C)CCN(CCc4ccccc4)[C@@H]2N3C)cc1` [PHENETHYLCYMSERINE] as the molecule, how does the IC50 [1] read?
A: The IC50 was 540 nM.

Q: And the IC50 [2]?
A: The IC50 was over 100000 nM.

Q: Which IC50 [1] does the source give for `CN1c2ccc(OC(=O)NCCc3ccccc3)cc2[C@]2(C)CCN(CCc3ccccc3)[C@H]12` here?
A: The IC50 was 16 nM.

Q: What about the IC50 [2] of the same molecule?
A: Its IC50 is 450 nM.

Q: What does the source list for `CNC(=O)Oc1ccc2c(c1)[C@]1(C)CCN(CCc3ccccc3)[C@@H]1N2C`?
A: IC50 [1]: 10 nM; IC50 [2]: 170 nM

Q: Which IC50 [1] does the source give for `CN(C)c1ccc(NC(=O)Oc2ccc3c(c2)[C@]2(C)CCN(CCc4ccccc4)[C@@H]2N3C)cc1` here?
A: Its IC50 is 79 nM.

Q: And the IC50 [2]?
A: Its IC50 is over 100000 nM.

Q: Which IC50 [1] does the source give for `CN1c2ccc(OC(=O)Nc3ccc(-c4ccccc4)cc3)cc2[C@]2(C)CCN(CCc3ccccc3)[C@H]12` here?
A: The IC50 was 1100 nM.

Q: And the IC50 [2]?
A: The IC50 was over 100000 nM.

Q: With `CN1c2ccc(OC(=O)Nc3ccc(Oc4ccccc4)cc3)cc2[C@]2(C)CCN(CCc3ccccc3)[C@H]12` as the molecule, how does the IC50 [1] read?
A: Its IC50 is 2000 nM.

Q: What about the IC50 [2] of the same molecule?
A: Its IC50 is over 100000 nM.

Q: Which IC50 [1] does the source give for `CN1c2ccc(OC(=O)NCC3CCCCC3)cc2[C@]2(C)CCN(CCc3ccccc3)[C@H]12` here?
A: Its IC50 is 1.8 nM.

Q: And the IC50 [2]?
A: Its IC50 is 2500 nM.

Q: What does the source list for `CN1c2ccc(OC(=O)NC3CCCCC3)cc2[C@]2(C)CCN(CCc3ccccc3)[C@H]12`?
A: IC50 [1]: 22 nM; IC50 [2]: 5600 nM

Q: For `CCCCCCOc1ccc(NC(=O)Oc2ccc3c(c2)[C@]2(C)CCN(CCc4ccccc4)[C@@H]2N3C)cc1`, which IC50 [1] is on record?
A: Its IC50 is 1400 nM.

Q: What about the IC50 [2] of the same molecule?
A: Its IC50 is over 100000 nM.

Q: `CN1c2ccc(OC(=O)Nc3ccc4c(c3)OCO4)cc2[C@]2(C)CCN(CCc3ccccc3)[C@H]12` was tested. Which IC50 [1] did it give?
A: The IC50 was 100 nM.

Q: And the IC50 [2]?
A: Its IC50 is 1900 nM.

Q: `CN1c2ccc(OC(=O)Nc3ccccc3)cc2[C@]2(C)CCN(CCc3ccccc3)[C@H]12` was tested. Which IC50 [1] did it give?
A: Its IC50 is 340 nM.

Q: What about the IC50 [2] of the same molecule?
A: The IC50 was 1600 nM.

Q: How did the IC50 [1] turn out when `CC(=O)c1ccc(NC(=O)Oc2ccc3c(c2)[C@]2(C)CCN(CCc4ccccc4)[C@@H]2N3C)cc1` was run?
A: Its IC50 is 5900 nM.

Q: And the IC50 [2]?
A: Its IC50 is over 100000 nM.

Q: For `COc1ccc(NC(=O)Oc2ccc3c(c2)[C@]2(C)CCN(CCc4ccccc4)[C@@H]2N3C)cc1`, which IC50 [1] is on record?
A: The IC50 was 83 nM.

Q: What about the IC50 [2] of the same molecule?
A: Its IC50 is 33000 nM.

Q: Which IC50 [1] does the source give for `CN1c2ccc(OC(=O)NCc3ccccc3)cc2[C@]2(C)CCN(CCc3ccccc3)[C@H]12` here?
A: The IC50 was 6.6 nM.

Q: What about the IC50 [2] of the same molecule?
A: The IC50 was 180 nM.

Q: What does the source list for `CNC(=O)Oc1ccc2c(c1)[C@]1(C)CCN(C)[C@@H]1N2C` [PHYSOSTIGMINE]?
A: IC50 [1]: 280 nM; IC50 [2]: 40 nM
